Activity, inhibition and AUClast data for 1 compound are collected here from ChEMBL document CHEMBL2010643 (Bioorg Med Chem Lett, 2012).

In series [1] the target is Dual specificity protein kinase TTK (Homo sapiens) (UniProt P33981). The series can be described thus: Inhibition of TTK assessed as residual activity at 1 uM relative to control. The gist of the method:
(§1)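 Radioactivity-based enzymatic kinase assays run across a 124-kinase profiling panel (Dundee), reporting the remaining kinase activity relative to a control.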

Series [2] deals with Tyrosine-protein kinase ZAP-70 (Homo sapiens) (UniProt P43403). As to the kind of experiment: Inhibition of ZAP70 assessed as residual activity at 1 uM relative to control. The gist of the method: as §1
In series [3] the target is Dual specificity mitogen-activated protein kinase kinase 1 (Homo sapiens) (UniProt Q02750). The series can be described thus: Inhibition of MKK1 assessed as residual activity at 10 uM relative to control.
Series [4] concerns Leucine-rich repeat serine/threonine-protein kinase 2 (Homo sapiens), Q5S007 [A2016T]. The series can be described thus: Inhibition of LRRK2 A2016T mutant phosphorylation at Ser935 expressed in HEK293 cells at 1 to 3 uM after 90 mins by immunoblot analysis. It counts as cell-based. Background: In western blotting, separated proteins are transferred to a membrane and probed.
Series [5] concerns the target Leucine-rich repeat serine/threonine-protein kinase 2 (Mus musculus) (UniProt Q5S006). As to the kind of experiment: Inhibition of wild type LRRK2 phosphorylation at Ser910 in mouse 3T3 cells after 90 mins by Western blot analysis. It counts as cell-based. The gist of the method:
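Mouse Swiss 3T3 cells treated with DMSO or increasing inhibitor concentrations for 90 min. Endogenous LRRK2 in lysates immunoblotted with purified phospho-specific antibodies to Ser910 and Ser935 and with a total LRRK2 antibody. Blots done in duplicate, representative of at least two independent experiments.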

Another series has as its system Brain. The series can be described thus: AUClast in Swiss albino mouse brain at 1 mg/kg, iv. It counts as ADME, organism-based. More on the design: time 0 - last, dose 1 mg/kg, route intravenous. The settings on record: in vivo. The gist of the method:
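Male Swiss Albino mice were given a single dose, either intravenous at 1 mg/kg or oral at 10 mg/kg. AUClast was measured in plasma and in brain. Half-life, plasma clearance, volume of distribution and oral bioavailability were derived from the plasma data.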

Series [6] deals with Angiopoietin-1 receptor (Homo sapiens) (UniProt Q02763). As to the kind of experiment: Inhibition of TIE2 assessed as residual activity at 10 uM relative to control. An outline of the steps: as §1
Series [7] deals with Death-associated protein kinase 1 (Homo sapiens) (UniProt P53355). The series can be described thus: Inhibition of DAPK1 assessed as residual activity at 1 uM relative to control. The gist of the method: (§2)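 Standard radioactivity-based enzymatic assays were run across a 124-kinase panel (Dundee profiling), with compound at 1 µM. Kinase activity was expressed relative to control.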

Another series deals with Mus musculus. The series can be described thus: Inhibition of LRRK2 phosphorylation at Ser935 in C57BL/6 mouse kidney at 50 mg/kg, po administered for 8 hrs followed by 2 hrs dosing. The class given is functional, organism-based. Further details: dose 50 mg/kg. An outline of the steps:
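Mice were dosed by oral gavage at 10 or 50 mg/kg. Brain, spleen and kidney were collected. Endogenous LRRK2 was resolved by SDS–PAGE and blotted with phospho-specific antibodies to Ser910 and Ser935 and with an antibody to total LRRK2.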

Series [8] has as its target Ephrin type-B receptor 1 (Homo sapiens) (UniProt P54762). The series can be described thus: Inhibition of EPH-B1 assessed as residual activity at 1 uM relative to control. An outline of the steps: as §2
In series [9] the target is Mitogen-activated protein kinase 13 (Homo sapiens) (UniProt O15264). As to the kind of experiment: Inhibition of p38delta MAPK assessed as residual activity at 1 uM relative to control. The gist of the method: as §1
Series [10] in a line: Inhibition of PKA assessed as residual activity at 1 uM relative to control.
Series [11] concerns the target Serine/threonine-protein kinase N2 (Homo sapiens) (UniProt Q16513). As to the kind of experiment: Inhibition of PRK2 assessed as residual activity at 1 uM relative to control.

Active and inactive are the calls of the source. The rule behind the calls is not given here.

Death-associated protein kinase 1 (Homo sapiens), sequence (P53355 whole entry, looked up): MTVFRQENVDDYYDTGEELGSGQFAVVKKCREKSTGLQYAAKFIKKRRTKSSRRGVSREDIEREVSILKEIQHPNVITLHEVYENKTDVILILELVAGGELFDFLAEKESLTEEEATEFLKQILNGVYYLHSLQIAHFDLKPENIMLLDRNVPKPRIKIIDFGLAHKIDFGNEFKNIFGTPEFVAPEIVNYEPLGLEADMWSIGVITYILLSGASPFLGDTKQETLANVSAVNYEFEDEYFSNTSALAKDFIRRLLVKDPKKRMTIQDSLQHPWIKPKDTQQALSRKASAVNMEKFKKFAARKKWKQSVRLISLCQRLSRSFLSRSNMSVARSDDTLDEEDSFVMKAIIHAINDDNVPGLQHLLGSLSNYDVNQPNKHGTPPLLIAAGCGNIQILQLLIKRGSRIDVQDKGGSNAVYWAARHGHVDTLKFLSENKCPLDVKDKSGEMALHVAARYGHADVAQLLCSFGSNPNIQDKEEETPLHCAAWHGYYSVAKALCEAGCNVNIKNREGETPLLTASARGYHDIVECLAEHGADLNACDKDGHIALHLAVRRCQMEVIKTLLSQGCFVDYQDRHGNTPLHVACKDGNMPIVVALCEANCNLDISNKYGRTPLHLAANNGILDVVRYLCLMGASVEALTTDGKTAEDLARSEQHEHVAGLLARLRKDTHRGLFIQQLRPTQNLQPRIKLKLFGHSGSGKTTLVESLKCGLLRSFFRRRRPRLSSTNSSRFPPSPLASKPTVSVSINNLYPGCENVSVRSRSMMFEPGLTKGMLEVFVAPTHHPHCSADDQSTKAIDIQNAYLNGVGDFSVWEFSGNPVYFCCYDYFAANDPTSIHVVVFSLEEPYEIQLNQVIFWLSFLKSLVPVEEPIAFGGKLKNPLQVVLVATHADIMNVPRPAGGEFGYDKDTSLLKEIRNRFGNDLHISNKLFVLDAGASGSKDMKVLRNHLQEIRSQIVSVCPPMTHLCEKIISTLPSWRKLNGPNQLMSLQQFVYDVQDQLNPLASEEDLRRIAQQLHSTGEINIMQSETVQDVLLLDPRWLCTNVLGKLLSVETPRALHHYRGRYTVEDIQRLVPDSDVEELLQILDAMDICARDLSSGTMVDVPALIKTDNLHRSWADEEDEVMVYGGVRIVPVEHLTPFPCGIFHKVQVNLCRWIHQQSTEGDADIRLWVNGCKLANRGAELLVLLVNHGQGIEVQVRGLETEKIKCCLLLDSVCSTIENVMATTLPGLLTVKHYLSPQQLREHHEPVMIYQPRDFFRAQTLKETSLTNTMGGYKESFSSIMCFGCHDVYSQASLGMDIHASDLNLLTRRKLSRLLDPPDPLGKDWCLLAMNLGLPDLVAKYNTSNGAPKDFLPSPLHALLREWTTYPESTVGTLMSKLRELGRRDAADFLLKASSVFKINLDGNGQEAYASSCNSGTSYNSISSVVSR
Dual specificity protein kinase TTK (Homo sapiens), sequence (P33981 whole entry): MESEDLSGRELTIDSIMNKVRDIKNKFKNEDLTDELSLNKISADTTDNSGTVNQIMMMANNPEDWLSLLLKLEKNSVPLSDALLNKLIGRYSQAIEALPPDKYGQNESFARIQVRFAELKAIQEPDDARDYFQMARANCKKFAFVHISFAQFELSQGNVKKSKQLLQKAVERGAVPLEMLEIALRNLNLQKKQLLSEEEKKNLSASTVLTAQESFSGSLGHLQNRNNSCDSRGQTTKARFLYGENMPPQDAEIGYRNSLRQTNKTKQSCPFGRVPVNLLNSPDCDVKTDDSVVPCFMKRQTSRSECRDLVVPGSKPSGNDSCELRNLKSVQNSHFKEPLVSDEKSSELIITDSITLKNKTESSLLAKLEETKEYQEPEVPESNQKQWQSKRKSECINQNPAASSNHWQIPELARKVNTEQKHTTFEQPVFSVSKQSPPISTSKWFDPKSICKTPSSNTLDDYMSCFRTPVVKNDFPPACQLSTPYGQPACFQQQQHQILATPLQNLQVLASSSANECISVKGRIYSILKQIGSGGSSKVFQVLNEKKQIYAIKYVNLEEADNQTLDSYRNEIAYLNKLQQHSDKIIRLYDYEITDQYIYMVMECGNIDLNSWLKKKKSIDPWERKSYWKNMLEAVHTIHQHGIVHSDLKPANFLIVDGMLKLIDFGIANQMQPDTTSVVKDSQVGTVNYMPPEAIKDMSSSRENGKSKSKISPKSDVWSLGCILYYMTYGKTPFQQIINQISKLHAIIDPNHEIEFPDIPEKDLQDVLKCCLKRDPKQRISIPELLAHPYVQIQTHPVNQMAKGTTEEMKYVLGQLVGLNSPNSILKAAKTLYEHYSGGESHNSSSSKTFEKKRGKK
Dual specificity mitogen-activated protein kinase kinase 1 (Homo sapiens), sequence (Q02750 whole entry): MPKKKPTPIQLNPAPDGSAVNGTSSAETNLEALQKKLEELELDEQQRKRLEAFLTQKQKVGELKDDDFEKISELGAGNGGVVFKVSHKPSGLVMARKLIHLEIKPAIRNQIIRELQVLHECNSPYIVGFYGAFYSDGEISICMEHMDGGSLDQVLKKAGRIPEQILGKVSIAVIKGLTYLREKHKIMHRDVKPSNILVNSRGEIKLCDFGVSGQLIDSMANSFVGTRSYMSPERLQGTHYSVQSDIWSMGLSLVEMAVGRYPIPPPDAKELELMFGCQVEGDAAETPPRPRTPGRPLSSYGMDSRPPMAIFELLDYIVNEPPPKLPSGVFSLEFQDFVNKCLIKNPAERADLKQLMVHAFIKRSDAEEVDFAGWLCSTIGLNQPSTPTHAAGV
Ephrin type-B receptor 1 (Homo sapiens), sequence (P54762 whole entry): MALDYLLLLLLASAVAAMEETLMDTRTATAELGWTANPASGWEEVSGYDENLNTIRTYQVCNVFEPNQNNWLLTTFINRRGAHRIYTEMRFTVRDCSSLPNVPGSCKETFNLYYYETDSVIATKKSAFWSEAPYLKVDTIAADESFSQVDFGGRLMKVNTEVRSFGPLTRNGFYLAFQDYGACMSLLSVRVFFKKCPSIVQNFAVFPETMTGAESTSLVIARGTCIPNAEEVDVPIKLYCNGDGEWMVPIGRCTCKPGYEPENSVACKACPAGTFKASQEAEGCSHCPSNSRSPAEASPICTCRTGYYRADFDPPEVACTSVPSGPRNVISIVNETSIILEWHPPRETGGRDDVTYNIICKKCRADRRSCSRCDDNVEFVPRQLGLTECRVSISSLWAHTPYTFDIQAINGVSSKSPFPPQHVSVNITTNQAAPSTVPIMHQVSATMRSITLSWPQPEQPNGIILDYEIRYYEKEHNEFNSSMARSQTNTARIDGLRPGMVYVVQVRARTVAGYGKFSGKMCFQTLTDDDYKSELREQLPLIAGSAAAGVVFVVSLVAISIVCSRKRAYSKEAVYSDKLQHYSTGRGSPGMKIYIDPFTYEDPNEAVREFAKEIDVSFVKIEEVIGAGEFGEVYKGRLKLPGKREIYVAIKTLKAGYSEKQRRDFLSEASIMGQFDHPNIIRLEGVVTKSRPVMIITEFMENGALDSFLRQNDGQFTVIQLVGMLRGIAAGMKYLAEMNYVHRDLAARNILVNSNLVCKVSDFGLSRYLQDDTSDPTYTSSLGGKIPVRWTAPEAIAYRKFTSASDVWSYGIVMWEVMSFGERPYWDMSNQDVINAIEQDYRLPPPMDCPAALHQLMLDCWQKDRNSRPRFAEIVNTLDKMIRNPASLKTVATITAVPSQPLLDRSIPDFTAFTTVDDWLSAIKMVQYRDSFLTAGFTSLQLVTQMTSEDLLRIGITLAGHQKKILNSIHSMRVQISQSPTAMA
Mitogen-activated protein kinase 13 (Homo sapiens), sequence (O15264 whole entry): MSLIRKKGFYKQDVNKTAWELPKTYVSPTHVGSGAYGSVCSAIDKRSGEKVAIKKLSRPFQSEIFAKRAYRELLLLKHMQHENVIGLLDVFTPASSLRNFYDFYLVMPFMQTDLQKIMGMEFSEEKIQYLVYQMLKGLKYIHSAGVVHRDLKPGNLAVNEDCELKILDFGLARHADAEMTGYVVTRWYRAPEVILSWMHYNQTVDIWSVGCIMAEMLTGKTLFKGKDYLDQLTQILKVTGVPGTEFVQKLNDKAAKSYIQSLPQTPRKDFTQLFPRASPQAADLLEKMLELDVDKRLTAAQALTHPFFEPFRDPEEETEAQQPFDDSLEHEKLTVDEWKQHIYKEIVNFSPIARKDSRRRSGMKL
Tyrosine-protein kinase ZAP-70 (Homo sapiens), sequence (P43403 whole entry): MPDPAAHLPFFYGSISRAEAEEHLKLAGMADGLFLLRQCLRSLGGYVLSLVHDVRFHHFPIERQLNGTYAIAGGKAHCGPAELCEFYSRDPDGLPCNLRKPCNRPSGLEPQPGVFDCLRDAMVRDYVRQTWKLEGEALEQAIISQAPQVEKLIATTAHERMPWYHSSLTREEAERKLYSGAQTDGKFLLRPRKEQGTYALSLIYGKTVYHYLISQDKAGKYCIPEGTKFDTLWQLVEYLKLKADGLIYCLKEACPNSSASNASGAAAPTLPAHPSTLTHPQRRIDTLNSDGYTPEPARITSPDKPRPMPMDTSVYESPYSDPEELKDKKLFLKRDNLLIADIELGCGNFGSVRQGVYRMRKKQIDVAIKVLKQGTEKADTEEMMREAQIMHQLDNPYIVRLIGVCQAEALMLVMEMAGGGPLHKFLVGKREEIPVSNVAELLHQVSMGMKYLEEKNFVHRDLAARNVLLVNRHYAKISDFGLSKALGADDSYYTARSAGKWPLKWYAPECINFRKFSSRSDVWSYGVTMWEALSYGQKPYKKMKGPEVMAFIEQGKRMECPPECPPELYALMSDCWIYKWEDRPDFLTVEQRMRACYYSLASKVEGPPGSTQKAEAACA

With `COc1cc(N2CCC(N3CCN(C)CC3)CC2)ccc1Nc1ncc(Cl)c(Nc2ccccc2S(=O)(=O)C(C)C)n1` [TAE-684], the Activity is 73% in [1]; 113% in series [2]; 30% in series [3]; 5% in series [6]; 98% in series [7]; 50% in series [8]. Further, the Activity came out at 94% in series [9], 90% in series [10] and 51% in series [11]. In addition, the inhibition entry (in [4]; with Mus musculus) was “Active” in each case. Also, the inhibition entry in [5] was “Dose-dependent effect”. Also, in the series on Brain, the AUClast came to 1318 ng·h/mL.
